Fewer inactive variants are shown than the library holds.
B1: tRNA (parent)
chain: GUUCCGUUGGCGUAAUGGUAACGCGUCUCCCUCCUAAGGAGAAGACUGCGGGUUCGAGUCCCGUACGGAACG

Variants of: B1
Assay: yeast fitness relative to wild type (ratio to wild type); higher = fitter; tRNA-Arg(CCU), competitive growth, 37 C, YPD
Outline: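 The tRNA-Arg(CCU) gene variants were made by chemical synthesis with a 3% per-site mutation rate at 69 sites and inserted at the native genomic locus of Saccharomyces cerevisiae. After pooling, the strains were competed in YPD at 37°C for 24 hours in six parallel replicates. Gene amplicons from the start population and each end population were read by 100-nucleotide paired-end sequencing, and Darwinian fitness relative to wild type was taken from genotype frequency changes. Genotypes needed ≥ 100 starting reads, and estimates < 0.5 were set to 0.5.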

First: GUUCCGUUGGCGUAAUGGUAACGCGUAUCCAUCCUACGGAGAAGAGUGCGGGUUCGAGUCCCGUACGGAACG [C27A C31A A37C C46G]
Second: GUUCCGUUGGCGUAAUGGUAACGCGUAUCCAUCCUAAGGAGAAGACUGCGGGUUCGAGUCCCGUACGGUACG [C27A C31A A69U]
The yeast fitness of the first is lower: at most 0.5 for the first, 0.567 for the second.

Compared with GUUCCGUUGGCGUAAUGGUAACGCGUAUCCAUCCUAAGGAGAAGAGUGCGGGUUCGAGUCCCGUACGGAACG [C27A C31A C46G], GUUCCGUUGGCGUAAUGGUAACGCGUAUCCAUCCUAAGGAGAAGACUGUGGGUUCGACUCCUGAACGGAACG [C27A C31A C49U G58C C62U U64A] is lower in yeast fitness: 0.688 for the first, at most 0.5 for the second.

Compared with GUUCCGUUGGCGUAAUGGUAACGCGUAUCCAUCCUAAGGAGAAGACUGCGGAUCCGACUCCCGUACGGAGCG [C27A C31A G52A U54C G58C A70G], GUUCCGUUGGCGUAAUGGUAACGCGUAUCCGUCCUAAGGAGAAGACUGCGGGUUCGAGUCCCGUACGGAACG [C27A C31G] is higher in yeast fitness: at most 0.5 for the first, 0.957 for the second.

GUUCCGUUGGCGUAAUGGUAACGCGUAUCCGUCCUAAGGAGAAGCCUGCGGGUUUGAGUCCCGUACGGAACG [C27A C31G A45C C55U] and GUUCCGUUGGCGUAAUGGUAACGCGUAUCCGUCCUAAGGAGAAGACUGCGGGUUCGCGUCCCGAACGAAACG [C27A C31G A57C U64A G68A] cannot be ordered by yeast fitness: at most 0.5 for the first, at most 0.5 for the second.

First: GUUCCGUUGGCGUAAUGGUAACGCGUAUCCGUCCUAAGGAGAAGACUGCGGGUUCGAGUCCCGUUCGGAACG [C27A C31G A65U]
Second: GUUCCGUUGGCGUAAUGGUAACGCGUAUCCGUCCUAAGGAGAAGACUGCGGGUUCGAGUCCCGUUCGGAGCG [C27A C31G A65U A70G]
The yeast fitness of the first is higher: 0.679 for the first, at most 0.5 for the second.

Going from GUUCCGUUGGCGUAAUGGUAACGCGUAUCCGUCCUAAGGAGAAGAUUGCGGGUUCGAGUCCCGUACGGAACG [C27A C31G C46U] to GUUCCGUUGGCGUAAUGGUAACGCGUAUCCGUCCUAAGGAGAAGACUGCGGGUUCGAGUCUCGUACGGAACG [C27A C31G C61U], the yeast fitness rises from 0.621 to 0.669.

Going from GUUCCGUUGGCGUAAUGGUAACGCGUAUCCUUACUAAGGAGUAGACUGCGGGUUCGAGUCCCGUACAGAACG [C27A C31U C33A A42U G67A] to GUUCCGUUGGCGUAAUGGUAACGCGUAUCCCUACUAAGGAGUAGACUGCGGGUUCGAGUCCCGUACGGAACG [C27A C33A A42U], the yeast fitness rises from at most 0.5 to 0.619.

First: GUUCCGUUGGCGUAAUGGUAACGCGUAUCCCUACUAAGGAGAAGAAUGCGGGUUCGAGUCCCCUACGGAACG [C27A C33A C46A G63C]
Second: GUUCCGUUGGCGUAAUGGUAACGCGUAUCCCUGCUAAGGAGAAGACUGCGGGUUCGAGUCCCGUACGGAACG [C27A C33G]
The yeast fitness of the first is lower: at most 0.5 for the first, 0.711 for the second.

Compared with GUUCCGUUGGCGUAAUGGUAACGCGUAUCCCUGCUAAGGAGAAGCCUGCGGGUUCGAGUCCCGUACGGAACG [C27A C33G A45C], GUUCCGUUGGCGUAAUGGUAACGCGUAUCCCUUCUAAGGAGAAGACUGCGGGUUCGAGUCCCGUACGGAACG [C27A C33U] is higher in yeast fitness: 0.53 for the first, 0.799 for the second.

GUUCCGUUGGCGUAAUGGUAACGCGUAUCCCUUCUAAGGAGUAGACUGCGGGUUCGAGUCCCGUACGGAACG [C27A C33U A42U] and GUUCCGUUGGCGUAAUGGUAACGCGUAUCCCUUCUAAGGAGAACUCUGCCGGUUCGAGUCCCGUACAGAACG [C27A C33U G44C A45U G50C G67A] cannot be ordered by yeast fitness: at most 0.5 for the first, at most 0.5 for the second.

Going from GUUCCGUUGGCGUAAUGGUAACGCGUAUCCCUUCUAAGGAGAAGACUGCGGCUUCGAGUCCGGUACGGAACG [C27A C33U G52C C62G] to GUUCCGUUGGCGUAAUGGUAACGCGUAUCCCUCAUAAGGAGAAGACUGCGGGUUCGAGUCCCGUACUGCACG [C27A C34A G67U A69C], the yeast fitness falls from 0.579 to at most 0.5.

Compared with GUUCCGUUGGCGUAAUGGUAACGCGUAUCCCUCGUAAGGGGAAGACUGCGGGUUCGAGUCCCGUGCGGAACG [C27A C34G A40G A65G], GUUCCGUUGGCGUAAUGGUAACGCGUAUCCCUCGUAAGGAGGAGACUGCAGGUUCGAGUCCGGUACGGAACG [C27A C34G A42G G50A C62G] is lower in yeast fitness: 0.799 for the first, at most 0.5 for the second.

First: GUUCCGUUGGCGUAAUGGUAACGCGUAUCCCUCGUAAAGAGAAGACUGCGGGUUCGAGUCCCCUACGGAACG [C27A C34G G38A G63C]
Second: GUUCCGUUGGCGUAAUGGUAACGCGUAUCCCUCUUAAGGAGAAGACUGCGGGUUCGAGUCCCGUACGGAACG [C27A C34U]
The yeast fitness of the first is lower: at most 0.5 for the first, 0.598 for the second.

GUUCCGUUGGCGUAAUGGUAACGCGUAUCCCUCUUAAGGAGCAGACUGCGGGGUCGAGUCCCGUACGGAACG [C27A C34U A42C U53G] and GUUCCGUUGGCGUAAUGGUAACGCGUAUCCCUCUUAAGGAGUAGACUGCCGGUUCGAAUCCCGUACGCGACG [C27A C34U A42U G50C G58A G68C A69G] cannot be ordered by yeast fitness: at most 0.5 for the first, at most 0.5 for the second.

First: GUUCCGUUGGCGUAAUGGUAACGCGUAUCCCUCUUAAGGAGAAGACUGCGGGUUCGAGUCCUGCACGGAACG [C27A C34U C62U U64C]
Second: GUUCCGUUGGCGUAAUGGUAACGCGUAUCCCUCCUAAGGAGAAGAAUGCGGGUUCGAGUCCCGUACGGAACG [C27A C46A]
The yeast fitness of the first is lower: at most 0.5 for the first, 0.907 for the second.

Compared with GUUCCGUUGGCGUAAUGGUAACGCGUAUCCCUCCUAAGGAGAAGAUUGCGGGUUCGAGUCCCGUACGGAACG [C27A C46U], GUUCCGUUGGCGUAAUGGUAACGCGUAUCCCUCCUAAGGAGAAGAUUGCGGGUUCGAGUCCCGUACGGAUCG [C27A C46U A70U] is lower in yeast fitness: 1.05 for the first, 0.733 for the second.

First: GUUCCGUUGGCGUAAUGGUAACGCGUAUCCCUCCUAAGGAGAAGAUUGCGGAUUCGAGUCCCGUACGGAACG [C27A C46U G52A]
Second: GUUCCGUUGGCGUAAUGGUAACGCGUAUCCCUCCUAAGGAGAAGACUGAGGGUUCGAGUCCCGUACGGAACG [C27A C49A]
The yeast fitness of the first is lower: 0.644 for the first, 0.749 for the second.

First: GUUCCGUUGGCGUAAUGGUAACGCGUAUCCCUCCUAAGGAGAAGACUGGGGGAUCGAGUCCAGUACGGAACG [C27A C49G U53A C62A]
Second: GUUCCGUUGGCGUAAUGGUAACGCGUAUCCCUCCUAAGGAGAAGACUGUGGGUUCGAGUCCCGUACGGAACG [C27A C49U]
The yeast fitness of the first is lower: 0.571 for the first, 0.826 for the second.

First: GUUCCGUUGGCGUAAUGGUAACGCGUAUCCCUCCUAAGGAGAAGACUGCGGGUUUGAGUCCCGUACGGAACG [C27A C55U]
Second: GUUCCGUUGGCGUAAUGGUAACGCGUAUCCCUCCUAAGGAGAAGACUGCGGGUUUGCGUCAGGUACGGAACG [C27A C55U A57C C61A C62G]
The yeast fitness of the first is higher: 0.662 for the first, at most 0.5 for the second.
